One block for each compound: values may come before it. The source made the active and inactive calls. The calls are words filed in the database; no cut-off is given here.
Columns and labels:
[1] = target: T1, von Hippel-Lindau disease tumor suppressor/AKT (Homo sapiens) (UniProt P31751+Q9Y243+P31749+P40337); assay: Protac activity at VHL/AKT in human BT-474 cells assessed as reduction in total AKT protein level at 1 to 10 uM measured after 24 hrs by Western blot analysis; format: cell-based; details: dose 1-10 µM
Procedure, shortened: (§1)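 BT474 cells treated 24 h at 1, 5 or 10 μM, alongside AZD5363 (1 μM) and the matching E3 ligand VHL-1 or pomalidomide (1 μM). Lysates in urea/SDS sample buffer were run on 4–12% Bis-Tris gels and blotted to PVDF. Blots probed for total AKT, P-AKT S473, P-PRAS40 T246 and P-S6 S240/244, with β-actin loading control and chemiluminescent detection.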

BT-474 = assay: Inhibition of colony formation in human BT-474 cells at 0.1 to 10 uM incubated for 14 days by replacing culture medium for every 2 days by crystal violet staining based assay; format: functional, cell-based; details: dose 0.1-10 µM, time 14.0 day
Procedure, shortened: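 BT474 cells cultured 14 days with compound. Medium plus compound was replaced every 2 days. Viable cells were then stained with 0.5% crystal violet.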

[2] = target: RAC-alpha serine/threonine-protein kinase (Homo sapiens, UniProt P31749); assay: Binding affinity to DNA-tagged AKT1 (unknown origin) assessed as dissociation constant by q-PCR based competitive binding assay
Procedure, shortened: (§2)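 KINOMEscan competition binding: DNA-tagged kinase competes between test compound and an immobilized active-site ligand, with bound kinase read by qPCR of the tag. Kd fitted from an 11-point threefold dilution series (top 30 μM) plus three DMSO control points, run in duplicate.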

[3] = target: RAC-gamma serine/threonine-protein kinase (Homo sapiens, UniProt Q9Y243); assay: Binding affinity to DNA-tagged AKT3 (unknown origin) assessed as dissociation constant by q-PCR based competitive binding assay; procedure, shortened: as §2
[4] = Protac activity at CRBN/AKT in human BT-474 cells assessed as reduction in AKT protein level at 1 to 10 uM measured after 24 hrs by Western blot analysis; details: dose 1-10 µM
[5] = Protac activity at CRBN/AKT in human BT-474 cells assessed as reduction in AKT protein level at 10 uM measured after 24 hrs by Western blot analysis
[6] = Protac activity at CRBN/AKT in human BT-474 cells assessed as inhibition of downstream signalling by measuring reduction in PRAS40 phosphorylation at T246 residue at 1 to 10 uM measured after 24 hrs Western blot analysis; details: dose 1-10 µM
PC-3 = assay: Antiproliferative activity against human PC-3 cells assessed as inhibition of cell growth measured after 5 days by IncuCyte zoom live cell analysis; format: functional; details: PC-3, 120 h, time 5 day
Procedure, shortened: (§3)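 Cells grown in DMEM with 10% FBS at 37 °C, 5% CO₂. Seeded at 1–3 × 10³ cells/well in triplicate with serial compound dilutions for 5 days. Growth was taken as confluence from IncuCyte phase-contrast images of live cells. Three independent experiments.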

MDA-MB-468 = assay: Antiproliferative activity against human MDA-MB-468 cells assessed as cell growth by measured after 5 days by IncuCyte zoom live cell analysis; format: functional; details: MDA-MB-468, 120 h, time 5 day; procedure, shortened: as §3
[7] = target: T1, von Hippel-Lindau disease tumor suppressor/AKT (Homo sapiens); assay: Protac activity at VHL/AKT in human BT-474 cells assessed as inhibition of downstream signalling by measuring reduction in PRAS40 phosphorylation at T246 residue at 5 uM measured after 24 hrs Western blot analysis; format: cell-based; procedure, shortened: as §1

Chain of RAC-alpha serine/threonine-protein kinase (P31749 whole entry): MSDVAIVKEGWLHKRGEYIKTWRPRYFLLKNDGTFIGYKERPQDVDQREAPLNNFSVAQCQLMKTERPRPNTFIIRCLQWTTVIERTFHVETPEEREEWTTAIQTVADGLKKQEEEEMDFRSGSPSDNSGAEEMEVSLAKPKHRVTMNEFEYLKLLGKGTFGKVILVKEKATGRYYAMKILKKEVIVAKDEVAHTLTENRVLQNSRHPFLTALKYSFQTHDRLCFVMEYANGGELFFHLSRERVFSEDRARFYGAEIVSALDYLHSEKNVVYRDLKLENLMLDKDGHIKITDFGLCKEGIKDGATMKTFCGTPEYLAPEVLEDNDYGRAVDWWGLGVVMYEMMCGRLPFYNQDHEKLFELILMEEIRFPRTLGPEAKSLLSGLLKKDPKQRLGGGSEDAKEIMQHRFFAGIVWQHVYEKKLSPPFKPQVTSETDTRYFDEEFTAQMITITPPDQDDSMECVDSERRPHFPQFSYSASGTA
Chain of RAC-gamma serine/threonine-protein kinase (Q9Y243 whole entry): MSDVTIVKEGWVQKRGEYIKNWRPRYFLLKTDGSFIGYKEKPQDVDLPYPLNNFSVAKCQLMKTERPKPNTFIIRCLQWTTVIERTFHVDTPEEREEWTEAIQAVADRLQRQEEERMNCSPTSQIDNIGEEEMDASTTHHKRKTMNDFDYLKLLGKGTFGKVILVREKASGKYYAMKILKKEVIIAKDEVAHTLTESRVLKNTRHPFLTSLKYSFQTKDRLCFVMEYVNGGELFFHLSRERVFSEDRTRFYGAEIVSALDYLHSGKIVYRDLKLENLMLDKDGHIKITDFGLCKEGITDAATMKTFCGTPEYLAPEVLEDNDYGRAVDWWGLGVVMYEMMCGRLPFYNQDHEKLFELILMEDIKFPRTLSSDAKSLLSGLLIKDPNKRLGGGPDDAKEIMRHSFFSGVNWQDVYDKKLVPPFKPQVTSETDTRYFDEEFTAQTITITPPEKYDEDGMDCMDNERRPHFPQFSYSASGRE

Activity [1]: inactive
Structure (SMILES): Cc1ncsc1-c1ccc(CNC(=O)[C@@H]2C[C@@H](O)CN2C(=O)[C@@H](NC(=O)CCCC(=O)N2CCN(CC[C@H](NC(=O)C3(N)CCN(c4ncnc5[nH]ccc45)CC3)c3ccc(Cl)cc3)CC2)C(C)(C)C)cc1

Activity [1]: inactive
Structure (SMILES): Cc1ncsc1-c1ccc(CNC(=O)[C@@H]2C[C@@H](O)CN2C(=O)[C@@H](NC(=O)CCOCCOCCOCCC(=O)N2CCN(CC[C@H](NC(=O)C3(N)CCN(c4ncnc5[nH]ccc45)CC3)c3ccc(Cl)cc3)CC2)C(C)(C)C)cc1

Structure (SMILES): Cc1ncsc1-c1ccc(CNC(=O)[C@@H]2C[C@@H](O)CN2C(=O)[C@@H](NC(=O)CCCCCCCCCCCC(=O)N2CCN(CC[C@H](NC(=O)C3(N)CCN(c4ncnc5[nH]ccc45)CC3)c3ccc(Cl)cc3)CC2)C(C)(C)C)cc1
inhibition (BT-474): Active

Kd [2]: 0.15 µM
Kd [3]: 2.9 µM
Structure (SMILES): Cc1ncsc1-c1ccc(CNC(=O)[C@@H]2C[C@@H](OCc3ccccc3)CN2C(=O)[C@@H](NC(=O)CCCCCCCCCCC(=O)N2CCN(CC[C@H](NC(=O)C3(N)CCN(c4ncnc5[nH]ccc45)CC3)c3ccc(Cl)cc3)CC2)C(C)(C)C)cc1

Activity [4]: inactive
Structure (SMILES): NC1(C(=O)N[C@@H](CCN2CCN(C(=O)CNc3cccc4c3C(=O)N(C3CCC(=O)NC3=O)C4=O)CC2)c2ccc(Cl)cc2)CCN(c2ncnc3[nH]ccc23)CC1 (stereo partly specified)

Activity [1]: inactive
Structure (SMILES): Cc1ncsc1-c1ccc(CNC(=O)[C@@H]2C[C@@H](O)CN2C(=O)[C@@H](NC(=O)CCOCCOCCOCCOCCC(=O)N2CCN(CC[C@H](NC(=O)C3(N)CCN(c4ncnc5[nH]ccc45)CC3)c3ccc(Cl)cc3)CC2)C(C)(C)C)cc1

Activity [1]: inactive
Structure (SMILES): Cc1ncsc1-c1ccc(CNC(=O)[C@@H]2C[C@@H](O)CN2C(=O)[C@@H](NC(=O)COCCOCCOCCOCCOCC(=O)N2CCN(CC[C@H](NC(=O)C3(N)CCN(c4ncnc5[nH]ccc45)CC3)c3ccc(Cl)cc3)CC2)C(C)(C)C)cc1

Activity [1]: inactive
Structure (SMILES): Cc1ncsc1-c1ccc(CNC(=O)[C@@H]2C[C@@H](O)CN2C(=O)[C@@H](NC(=O)CCOCCOCCC(=O)N2CCN(CC[C@H](NC(=O)C3(N)CCN(c4ncnc5[nH]ccc45)CC3)c3ccc(Cl)cc3)CC2)C(C)(C)C)cc1

Activity [1]: inactive
Structure (SMILES): Cc1ncsc1-c1ccc(CNC(=O)[C@@H]2C[C@@H](O)CN2C(=O)[C@@H](NC(=O)COCCOCC(=O)N2CCN(CC[C@H](NC(=O)C3(N)CCN(c4ncnc5[nH]ccc45)CC3)c3ccc(Cl)cc3)CC2)C(C)(C)C)cc1

Activity [1]: Active
Structure (SMILES): Cc1ncsc1-c1ccc(CNC(=O)[C@@H]2C[C@@H](O)CN2C(=O)[C@@H](NC(=O)COCC(=O)N2CCN(CC[C@H](NC(=O)C3(N)CCN(c4ncnc5[nH]ccc45)CC3)c3ccc(Cl)cc3)CC2)C(C)(C)C)cc1

Activity [4]: Active
Structure (SMILES): NC1(C(=O)N[C@@H](CCN2CCN(C(=O)CCCCNc3cccc4c3C(=O)N(C3CCC(=O)NC3=O)C4=O)CC2)c2ccc(Cl)cc2)CCN(c2ncnc3[nH]ccc23)CC1 (stereo partly specified)

Activity [4]: inactive
Structure (SMILES): NC1(C(=O)N[C@@H](CCN2CCN(C(=O)CCNc3cccc4c3C(=O)N(C3CCC(=O)NC3=O)C4=O)CC2)c2ccc(Cl)cc2)CCN(c2ncnc3[nH]ccc23)CC1 (stereo partly specified)

Activity [5]: inactive
Structure (SMILES): NC1(C(=O)N[C@@H](CCN2CCN(C(=O)CCOCCOCCOCCOCCOCCCc3cccc4c3C(=O)N(C3CCC(=O)NC3=O)C4=O)CC2)c2ccc(Cl)cc2)CCN(c2ncnc3[nH]ccc23)CC1 (stereo partly specified)
inhibition (BT-474): inactive

Activity [4]: inactive
Structure (SMILES): NC1(C(=O)N[C@@H](CCN2CCN(C(=O)CCCCCCCNc3cccc4c3C(=O)N(C3CCC(=O)NC3=O)C4=O)CC2)c2ccc(Cl)cc2)CCN(c2ncnc3[nH]ccc23)CC1 (stereo partly specified)

Structure (SMILES): Cc1ncsc1-c1ccc(CNC(=O)[C@@H]2C[C@@H](O)CN2C(=O)[C@@H](NC(=O)CCCCCCCCCC(=O)N2CCN(CC[C@H](NC(=O)C3(N)CCN(c4ncnc5[nH]ccc45)CC3)c3ccc(Cl)cc3)CC2)C(C)(C)C)cc1
inhibition (BT-474): Active

Structure (SMILES): Cc1ncsc1-c1ccc([C@H](C)NC(=O)[C@@H]2C[C@@H](O)CN2C(=O)[C@@H](NC(=O)CCCCCCCCCC(=O)N2CCN(CC[C@H](NC(=O)C3(N)CCN(c4ncnc5[nH]ccc45)CC3)c3ccc(Cl)cc3)CC2)C(C)(C)C)cc1
inhibition (BT-474): Active

Kd [2]: 0.0055 µM
Kd [3]: 0.023 µM
Structure (SMILES): CN1C(=O)CCC(N2C(=O)c3cccc(NCCOCCOCCOCCOCCOCCC(=O)N4CCN(CC[C@H](NC(=O)C5(N)CCN(c6ncnc7[nH]ccc67)CC5)c5ccc(Cl)cc5)CC4)c3C2=O)C1=O (stereo partly specified)

Activity [4]: Active
inhibition [6]: Active
Structure (SMILES): NC1(C(=O)N[C@@H](CCN2CCN(C(=O)CCCCCNc3cccc4c3C(=O)N(C3CCC(=O)NC3=O)C4=O)CC2)c2ccc(Cl)cc2)CCN(c2ncnc3[nH]ccc23)CC1 (stereo partly specified)

Activity [5]: inactive
Structure (SMILES): NC1(C(=O)N[C@@H](CCN2CCN(C(=O)CCOCCOCCOCCOCCOCCNc3cccc4c3CN(C3CCC(=O)NC3=O)C4=O)CC2)c2ccc(Cl)cc2)CCN(c2ncnc3[nH]ccc23)CC1 (stereo partly specified)

Activity [1]: inactive
Structure (SMILES): Cc1ncsc1-c1ccc(CNC(=O)[C@@H]2C[C@@H](O)CN2C(=O)[C@@H](NC(=O)CCOCCOCCOCCOCCOCCC(=O)N2CCN(CC[C@H](NC(=O)C3(N)CCN(c4ncnc5[nH]ccc45)CC3)c3ccc(Cl)cc3)CC2)C(C)(C)C)cc1

Activity [1]: inactive
Structure (SMILES): Cc1ncsc1-c1ccc(CNC(=O)[C@@H]2C[C@@H](O)CN2C(=O)[C@@H](NC(=O)CCOCCC(=O)N2CCN(CC[C@H](NC(=O)C3(N)CCN(c4ncnc5[nH]ccc45)CC3)c3ccc(Cl)cc3)CC2)C(C)(C)C)cc1

GI50 (PC-3): 10.8 µM
GI50 (MDA-MB-468): 4.8 µM
Structure (SMILES): NC1(C(=O)N[C@@H](CCN2CCN(C(=O)CCOCCOCCOCCOCCOCCNc3cccc4c3C(=O)N(C3CCC(=O)NC3=O)C4=O)CC2)c2ccc(Cl)cc2)CCN(c2ncnc3[nH]ccc23)CC1 (stereo partly specified)

Activity [1]: Active
inhibition [7]: inactive
Structure (SMILES): Cc1ncsc1-c1ccc(CNC(=O)[C@@H]2C[C@@H](O)CN2C(=O)[C@@H](NC(=O)CCCCCC(=O)N2CCN(CC[C@H](NC(=O)C3(N)CCN(c4ncnc5[nH]ccc45)CC3)c3ccc(Cl)cc3)CC2)C(C)(C)C)cc1

Activity [4]: inactive
Structure (SMILES): NC1(C(=O)N[C@@H](CCN2CCN(C(=O)CCCCCCNc3cccc4c3C(=O)N(C3CCC(=O)NC3=O)C4=O)CC2)c2ccc(Cl)cc2)CCN(c2ncnc3[nH]ccc23)CC1 (stereo partly specified)

Activity [1]: inactive
Structure (SMILES): Cc1ncsc1-c1ccc(CNC(=O)[C@@H]2C[C@@H](O)CN2C(=O)[C@@H](NC(=O)COCCOCCOCC(=O)N2CCN(CC[C@H](NC(=O)C3(N)CCN(c4ncnc5[nH]ccc45)CC3)c3ccc(Cl)cc3)CC2)C(C)(C)C)cc1

Activity [5]: inactive
Structure (SMILES): NC1(C(=O)N[C@@H](CCN2CCN(C(=O)CCOCCOCCOCCOCCOCCOc3cccc4c3C(=O)N(C3CCC(=O)NC3=O)C4=O)CC2)c2ccc(Cl)cc2)CCN(c2ncnc3[nH]ccc23)CC1 (stereo partly specified)
inhibition (BT-474): inactive

Activity [1]: Active
inhibition [7]: inactive
Structure (SMILES): Cc1ncsc1-c1ccc(CNC(=O)[C@@H]2C[C@@H](O)CN2C(=O)[C@@H](NC(=O)CCCCC(=O)N2CCN(CC[C@H](NC(=O)C3(N)CCN(c4ncnc5[nH]ccc45)CC3)c3ccc(Cl)cc3)CC2)C(C)(C)C)cc1

Activity [5]: Active
Structure (SMILES): NC1(C(=O)N[C@@H](CCN2CCN(C(=O)CCOCCNc3cccc4c3C(=O)N(C3CCC(=O)NC3=O)C4=O)CC2)c2ccc(Cl)cc2)CCN(c2ncnc3[nH]ccc23)CC1 (stereo partly specified)

Activity [1]: inactive
Structure (SMILES): Cc1ncsc1-c1ccc(CNC(=O)[C@@H]2C[C@@H](O)CN2C(=O)[C@@H](NC(=O)CCC(=O)N2CCN(CC[C@H](NC(=O)C3(N)CCN(c4ncnc5[nH]ccc45)CC3)c3ccc(Cl)cc3)CC2)C(C)(C)C)cc1

GI50 (PC-3): 6.5 µM
GI50 (MDA-MB-468): 3.8 µM
Structure (SMILES): NC1(C(=O)N[C@@H](CCO)c2ccc(Cl)cc2)CCN(c2nc[nH]c3nccc2-3)CC1 [CAPIVASERTIB]

Activity [4]: Active
inhibition [6]: Active
Structure (SMILES): NC1(C(=O)N[C@@H](CCN2CCN(C(=O)CCCNc3cccc4c3C(=O)N(C3CCC(=O)NC3=O)C4=O)CC2)c2ccc(Cl)cc2)CCN(c2ncnc3[nH]ccc23)CC1 (stereo partly specified)

Source: ChEMBL document CHEMBL5046272, “Discovery of Potent, Selective, and In Vivo Efficacious AKT Kinase Protein Degraders via Structure-Activity Relationship Studies” (J Med Chem, 2022)
